Measurements taken from ChEMBL document CHEMBL3112542, “Synthesis of triazole-functionalized 2-DOS analogues and their evaluation as A-site binders” (Bioorg Med Chem Lett, 2014).
Values after ≈ are worked out from the molar mass of the structure shown.

Assays:
Pseudomonas aeruginosa = experiment: Antimicrobial activity against Pseudomonas aeruginosa ATCC 27853 after 18 hrs by microdilution method; format: functional; details: ATCC 27853, 18 h
Staphylococcus aureus = experiment: Antimicrobial activity against Staphylococcus aureus ATCC 29213 after 18 hrs by microdilution method; format: functional; details: ATCC 29213, 18 h
Escherichia coli = experiment: Antimicrobial activity against Escherichia coli ATCC 25922 after 18 hrs by microdilution method; format: functional; details: ATCC 25922, 18 h
[1] = Binding affinity to Escherichia coli rRNA A site after 30 mins by luciferase transcription/translation assay
Method in brief: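 Coupled bacterial transcription-translation run in E. coli extract. IC50 taken from 2 replicate experiments per compound, each in duplicate (14%).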

[2] = Binding affinity to 2AP-labeled duplex RNA oligonucleotide ribosomal decoding site (unknown origin) by fluorescence spectrophotometry
Method in brief: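 Decoding-site RNA model oligonucleotide with 2-aminopurine replacing flexible A1492. Binding followed by enhancement of 2AP fluorescence emission. Values averaged from 3 replicate experiments per compound (10%).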

Row | SMILES | MIC (Pseudomonas aeruginosa) | MIC (Staphylococcus aureus) | MIC (Escherichia coli) | IC50 [1] | EC50 [2] | EC50 ([2]; read-out: EC50)
1 | N[C@H]1C[C@@H](n2cc(CO)nn2)[C@H](O)[C@@H](O)[C@@H]1O | > 700 µg/mL | 88 µg/mL (≈ 360 µM) | > 700 µg/mL | 468 µM | Not Active | 
2 | NCC[C@H](O)C(=O)N[C@H]1C[C@@H](N)[C@H](O)[C@@H](O)[C@@H]1O | > 840 µg/mL | 52.5 µg/mL (≈ 199 µM) | > 840 µg/mL | 475 µM |  | 8.7 µM
3 | NCC[C@H](O)C(=O)N[C@H]1C[C@@H](n2cc(CO)nn2)[C@H](O)[C@@H](O)[C@@H]1O | > 1000 µg/mL | 60 µg/mL (≈ 174 µM) | > 1000 µg/mL | 66.5 µM | Not Active | 
4 | N[C@@H]1C[C@H](N)[C@@H](O)[C@H](OCc2cn(CCO)nn2)[C@H]1OCC(=O)N1CCCCC1 | > 1000 µg/mL | 129 µg/mL (≈ 313 µM) | > 1000 µg/mL | 730 µM |  | 3 µM
5 | N[C@@H]1C[C@H](NC(=O)NCCO)[C@@H](O)[C@H](OCC(=O)N2CCOCC2)[C@H]1OCc1cn(CCO)nn1 | 157 µg/mL (≈ 313 µM) | 78 µg/mL (≈ 156 µM) | 235 µg/mL (≈ 469 µM) | 22.6 µM |  | 62 µM

Next, values leading:

Row | MIC (Pseudomonas aeruginosa) | MIC (Staphylococcus aureus) | MIC (Escherichia coli) | IC50 [1] | EC50 [2] | EC50 ([2]; read-out: EC50) | SMILES
6 | > 870 µg/mL | 109 µg/mL (≈ 350 µM) | > 870 µg/mL | 55.5 µM |  | 22.4 µM | NCCCC(=O)N[C@H]1C[C@@H]2[C@H](OCc3cnnn32)[C@@H](O)[C@@H]1O
7 | > 820 µg/mL | 102 µg/mL (≈ 312 µM) | > 820 µg/mL | 104 µM |  | 0.017 µM | NCC[C@H](O)C(=O)N[C@H]1C[C@@H]2[C@H](OCc3cnnn32)[C@@H](O)[C@@H]1O
8 | 283 µg/mL (≈ 1250 µM) | > 565 µg/mL | 283 µg/mL (≈ 1250 µM) | 317 µM |  | 53 µM | N[C@H]1C[C@@H]2[C@H](OCc3cnnn32)[C@@H](O)[C@@H]1O (single isomer, unassigned)
